In ChEMBL document CHEMBL4190282, “The Conjugated Double Bond of Coniferyl Aldehyde Is Essential for Heat Shock Factor 1 Mediated Cytotoprotection” (J Nat Prod, 2017):
Calls of active or inactive are those of the source. The calls are words filed in the database; no cut-off is given here.

How the values were obtained:
[1] = target: T1, Heat shock factor protein 1 (Homo sapiens) (UniProt Q00613); test: Activation of HSF1 in human NCI-H460 cells expressing pGL4-hsp25 construct assessed as upregulation of hsp25 promoter activity at 10 to 30 uM after 12 hrs by luciferase reporter gene assay; format: cell-based
T1 sequence (whole entry): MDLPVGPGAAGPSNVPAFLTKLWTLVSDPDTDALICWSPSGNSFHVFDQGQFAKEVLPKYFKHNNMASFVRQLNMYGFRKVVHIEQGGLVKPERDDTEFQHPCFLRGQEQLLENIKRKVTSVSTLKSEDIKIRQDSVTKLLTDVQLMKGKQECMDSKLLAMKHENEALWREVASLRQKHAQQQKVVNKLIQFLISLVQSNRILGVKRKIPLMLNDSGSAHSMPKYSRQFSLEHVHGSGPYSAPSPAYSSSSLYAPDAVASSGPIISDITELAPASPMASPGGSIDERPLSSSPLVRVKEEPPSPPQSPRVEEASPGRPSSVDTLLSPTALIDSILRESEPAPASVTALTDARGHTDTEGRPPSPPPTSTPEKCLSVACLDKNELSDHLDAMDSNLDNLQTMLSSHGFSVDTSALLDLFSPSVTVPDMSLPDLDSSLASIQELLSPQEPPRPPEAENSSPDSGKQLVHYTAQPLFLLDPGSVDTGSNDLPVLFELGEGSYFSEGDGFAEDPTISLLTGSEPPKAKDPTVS
Summary of the method: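 NCI-H460 cells stably carrying hsp25 or hsp70 promoter–luciferase reporters, seeded, treated after 24 h at 10 or 30 μM and harvested 12 h later. Lysate luciferase normalized to β-galactosidase; mean of three independent experiments, fold-change vs negative control.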

[2] = test system: L132; test: Cytoprotective activity against paclitaxel-induced PARP cleavage in human L-132 cells at 3 uM pretreated for 1 hr followed by paclitaxel addition measured after 24 hrs by immunoblotting analysis; format: functional, cell-based
Summary of the method: (§1)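 Human embryonic lung L132 cells in RPMI with 10% FBS. 1 h pretreatment at 3 μM, then 0.5 μM paclitaxel or 20 μM cisplatin for 24 h, or 10 Gy 137Cs γ-rays (3.81 Gy/min) for 48 h. Cleaved PARP and caspase-3 immunoblotted (ECL); bands normalized to loading control, fold-change vs negative control, ≥3 independent experiments.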

[3] = target: T1, Heat shock factor protein 1 (Homo sapiens); test: Activation of HSF1 in human L132 cells assessed as increase in HSP25 protein levels at 3 uM after 12 hrs by immunoblotting analysis; format: cell-based
Summary of the method: (§2)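 L132 cells treated at 3 μM for 12 h, or at various doses for 12 h, or at 3 μM over a time course. Lysates resolved by SDS-PAGE, blotted to nitrocellulose, milk-blocked, primary antibodies 18 h at 4 °C, ECL detection. HSP27, HSP70 and Ser326-phospho-HSF1 bands normalized to loading control; ≥3 independent experiments; celastrol 1 μM positive control.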

[4] = target: T1, Heat shock factor protein 1 (Homo sapiens); test: Induction of HSF1 phosphorylation at Ser326 residue in human L-132 cells at 3 uM after 12 hrs by immunoblotting analysis; format: cell-based; summary of the method: as §2
[5] = test system: L132; test: Cytoprotective activity against cisplatin-induced PARP cleavage in human L-132 cells at 3 uM pretreated for 1 hr followed by cisplatin addition measured after 24 hrs by immunoblotting analysis; format: functional, cell-based; summary of the method: as §1
[6] = test system: MEF; test: Cytoprotective activity against IR-induced caspase3 cleavage in HSF1 deficient MEF at 3 uM pretreated for 1 hr followed by 10 Gy irradiation measured after 48 hrs by immunoblotting analysis; format: functional, cell-based; settings: Mus musculus
Summary of the method: (§3)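 HSF1+/+ or HSF1−/− MEFs in DMEM with heat-inactivated 10% FBS, nonessential amino acids, glutamine, HEPES, 37 °C, 5% CO2. 1 h pretreatment at 3 μM, then 0.5 μM paclitaxel or 20 μM cisplatin for 24 h, or 10 Gy 137Cs γ-rays (3.81 Gy/min) for 48 h. Cleaved PARP and caspase-3 immunoblotted; bands normalized to loading control, fold-change vs negative control, ≥3 independent experiments.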

[7] = target: T2, Heat shock factor protein 1 (Mus musculus) (UniProt P38532); test: Activation of HSF1 in MEF assessed as protection against cisplatin-induced caspase3 cleavage at 3 uM pretreated for 1 hr followed by cisplatin addition measured after 24 hrs by immunoblotting analysis; format: cell-based; summary of the method: as §3
T2 sequence (whole entry): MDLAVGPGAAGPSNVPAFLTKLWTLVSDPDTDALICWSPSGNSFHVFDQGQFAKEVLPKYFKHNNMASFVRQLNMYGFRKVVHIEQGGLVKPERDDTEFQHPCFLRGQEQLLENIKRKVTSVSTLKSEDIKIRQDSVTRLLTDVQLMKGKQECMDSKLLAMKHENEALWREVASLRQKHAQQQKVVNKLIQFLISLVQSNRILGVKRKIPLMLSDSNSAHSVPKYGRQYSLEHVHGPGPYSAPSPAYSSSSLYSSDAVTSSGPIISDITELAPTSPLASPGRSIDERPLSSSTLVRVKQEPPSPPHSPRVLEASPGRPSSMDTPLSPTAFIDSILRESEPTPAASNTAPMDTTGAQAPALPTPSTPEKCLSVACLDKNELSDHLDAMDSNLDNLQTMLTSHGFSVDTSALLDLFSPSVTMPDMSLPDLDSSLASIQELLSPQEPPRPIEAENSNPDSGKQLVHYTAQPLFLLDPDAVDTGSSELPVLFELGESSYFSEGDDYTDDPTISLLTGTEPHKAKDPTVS

[8] = test system: Mus musculus; test: Toxicity in ICR mouse at 10 mg/kg, ip measured within 30 days; format: organism-based; settings: in vivo, 720 h
Summary of the method: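 Normal ICR mice given 10 mg/kg ip (DMSO stock diluted in modified PBS); observed for signs of toxicity over 30 days.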

[9] = test system: Mus musculus; test: Protection against IR-induced lethargy in ICR mouse at 5 to 10 mg/kg, ip administered once before and three times after 7 Gy irradiation measured daily for 30 days; format: functional, organism-based
Summary of the method: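 Female ICR mice (5–6 weeks, 25–30 g) given 7 Gy whole-body IR; dosed ip at 5 or 10 mg/kg once before and three times after IR, DMSO stock diluted in modified PBS. Survival days and radiation sickness signs checked twice daily; 10 mice per group.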

[10] = test system: Mus musculus; test: Protection against IR-induced reduction in circulating WBCs in ICR mouse at 10 mg/kg, ip administered once before and three times after 4.5 Gy irradiation measured after 9 days; format: functional, organism-based
Summary of the method: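 Female ICR mice (5–6 weeks) given 4.5 Gy whole-body IR, dosed ip at 10 mg/kg once before and three times after IR; 5 per group, sacrificed day 9. BM cellularity from H&E (hematopoietic cells per 200×200 μm area); peripheral WBC, lymphocytes, neutrophils; Ki67 IHC counted in five fields per femur; relative spleen weight vs control. Means ± SD, Student's t test.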

[11] = target: T1, Heat shock factor protein 1 (Homo sapiens); test: Activation of HSF1 in human L132 cells assessed as increase in HSP70 protein levels at 3 uM after 6 to 24 hrs by immunoblotting analysis; format: cell-based; summary of the method: as §2
[12] = test system: L132; test: Cytoprotective activity against cisplatin-induced cell death in human L-132 cells at 3 uM pretreated for 1 hr followed by cisplatin addition measured after 24 hrs by FACS analysis; format: functional, cell-based
Summary of the method: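 L132 cells in RPMI with 10% FBS. 1 h pretreatment at 3 μM, then 0.5 μM paclitaxel or 20 μM cisplatin for 24 h, or 10 Gy γ-rays for 48 h. Cells trypsinized, washed, stained with propidium iodide and analysed by flow cytometry. Means ± SD of ≥3 independent experiments, fold-change vs negative control.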

| Compound | Activity [1] | Activity [2] | Activity [3] | Activity [4] | Activity [5] | Activity [6] | Activity [7] | Activity [8] | Activity [9] | Activity [10] | Activity [11] | Activity [12] |
| --- | --- | --- | --- | --- | --- | --- | --- | --- | --- | --- | --- | --- |
| COc1cc(/C=C/C=O)ccc1O [CONIFERYL ALDEHYDE] | Active | Active | Active | Active | Active | inactive | Active | Non-Toxic | Active | Active | Active | Active |
| COc1cc(/C=C/CO)ccc1O [CONIFERYL ALCOHOL] | Active | Active | Active | Active | Active | inactive | Active | Non-Toxic | Active | Active | Active | Active |
